Data: ChEMBL document CHEMBL1817569, “Synthesis, antifungal activity and QSAR study of 2-arylhydroxynitroindoles” (Eur J Med Chem, 2011)
Converted amounts (≈) assume the structure as drawn.

Tests used:
Fusarium oxysporum [1] = experiment: Fungicidal activity against Fusarium oxysporum assessed as mycelium growth inhibition at 30 ug/mL after 72 hrs; assay type: functional; conditions: read-out: GI
In short: (§1)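 Radial mycelial growth test on potato-saccharose agar mixed with compound at a single concentration. Plates are inoculated with inverted 3-mm fungus-coated discs and incubated at 25 °C. Colony diameter (mm) is read at 72 h against medium without sample. Inhibition I = [(DC − DT)/DC] × 100%. Three replicates.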

Rhizoctonia solani [2] = experiment: Fungicidal activity against Rhizoctonia solani assessed as mycelium growth inhibition at 30 ug/mL after 72 hrs; assay type: functional; conditions: read-out: GI; in short: as §1
Fusarium verticillioides [3] = experiment: Fungicidal activity against Fusarium moniliforme assessed as mycelium growth inhibition after 72 hrs; assay type: functional, organism-based
In short: (§2)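 EC50 from radial mycelial growth on potato-saccharose agar over a 1–100 concentration range. Inverted 3-mm fungus-coated discs are placed on the agar and incubated at 25 °C. Colony diameter (mm) is measured at 72 h, with plain medium as blank. Percent inhibition = (DC − DT)/DC × 100. Triplicate tests.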

Sclerotinia sclerotiorum [4] = experiment: Fungicidal activity against Sclerotinia sclerotiorum assessed as mycelium growth inhibition at 30 ug/mL after 72 hrs; assay type: functional; conditions: read-out: GI; in short: as §1
Fusarium oxysporum [5] = experiment: Fungicidal activity against Fusarium oxysporum assessed as mycelium growth inhibition after 72 hrs; assay type: functional, organism-based; in short: as §2
Rhizoctonia solani [6] = experiment: Fungicidal activity against Rhizoctonia solani assessed as mycelium growth inhibition after 72 hrs; assay type: functional, organism-based; in short: as §2
Venturia inaequalis [7] = experiment: Fungicidal activity against Venturia inaequalis assessed as mycelium growth inhibition after 72 hrs; assay type: functional, organism-based; in short: as §2
Venturia inaequalis [8] = experiment: Fungicidal activity against Venturia inaequalis assessed as mycelium growth inhibition at 30 ug/mL after 72 hrs; assay type: functional; conditions: read-out: GI; in short: as §1
Sclerotinia sclerotiorum [9] = experiment: Fungicidal activity against Sclerotinia sclerotiorum assessed as mycelium growth inhibition after 72 hrs; assay type: functional, organism-based; in short: as §2
Fusarium verticillioides [10] = experiment: Fungicidal activity against Fusarium moniliforme assessed as mycelium growth inhibition at 30 ug/mL after 72 hrs; assay type: functional; conditions: read-out: GI; in short: as §1
Bipolaris sorokiniana [11] = experiment: Fungicidal activity against Bipolaris sorokiniana assessed as mycelium growth inhibition after 72 hrs; assay type: functional, organism-based; in short: as §2
Bipolaris sorokiniana [12] = experiment: Fungicidal activity against Bipolaris sorokiniana assessed as mycelium growth inhibition at 30 ug/mL after 72 hrs; assay type: functional; conditions: read-out: GI; in short: as §1

| SMILES | inhibition of growth at 30 µg/mL (Fusarium oxysporum [1]) [%] | inhibition of growth at 30 µg/mL (Rhizoctonia solani [2]) [%] | EC50 (Fusarium verticillioides [3]) [µg/mL] | inhibition of growth at 30 µg/mL (Sclerotinia sclerotiorum [4]) [%] | EC50 (Fusarium oxysporum [5]) [µg/mL] | EC50 (Rhizoctonia solani [6]) [µg/mL] | EC50 (Venturia inaequalis [7]) [µg/mL] | inhibition of growth at 30 µg/mL (Venturia inaequalis [8]) [%] | EC50 (Sclerotinia sclerotiorum [9]) [µg/mL] | inhibition of growth at 30 µg/mL (Fusarium verticillioides [10]) [%] | EC50 (Bipolaris sorokiniana [11]) [µg/mL] | inhibition of growth at 30 µg/mL (Bipolaris sorokiniana [12]) [%] |
| --- | --- | --- | --- | --- | --- | --- | --- | --- | --- | --- | --- | --- |
| Cc1c(-c2ccccc2)[nH]c2cc([N+](=O)[O-])cc(O)c12 | 87 | 100 | 3.48 (≈ 13 µM) | 100 | 18 (≈ 67.1 µM) | 5.86 (≈ 21.8 µM) | 15.4 (≈ 57.4 µM) | 93 | 8.65 (≈ 32.2 µM) | 100 | 13 (≈ 48.5 µM) | 89 |
| O=[N+]([O-])c1cc(O)c2cc(-c3ccccc3)[nH]c2c1 | 88 | 100 | 6.84 (≈ 26.9 µM) | 100 | 21.5 (≈ 84.6 µM) | 11.2 (≈ 44.1 µM) | 16.9 (≈ 66.5 µM) | 89 | 17.2 (≈ 67.7 µM) | 100 | 26.6 (≈ 105 µM) | 100 |
| O=[N+]([O-])c1cc(O)c2cc(-c3ccccc3Cl)[nH]c2c1 | 88 | 100 | – | 100 | – | – | – | 44 | – | 100 | – | 100 |
| O=[N+]([O-])c1cc(O)c2cc(-c3ccc(Cl)cc3Cl)[nH]c2c1 | 25 | 36 | – | 29 | – | – | – | 26 | – | 54 | – | 22 |
| O=[N+]([O-])c1cc(O)c2cc(-c3ccc(O)cc3)[nH]c2c1 | 27 | 38 | – | 19 | – | – | – | 20 | – | 39 | – | 18 |
| O=[N+]([O-])c1cc(O)c2c(CCn3cncn3)c(-c3ccc(F)cc3)[nH]c2c1 | 28 | 31 | – | 17 | – | – | – | 2 | – | 30 | – | 52 |
| O=[N+]([O-])c1cc(O)c2cc(-c3ccc(Br)cc3)[nH]c2c1 | 12 | 11 | – | 14 | – | – | – | 15 | – | 21 | – | 5 |
| O=[N+]([O-])c1cc(O)c2cc(-c3ccc(C(F)(F)F)cc3)[nH]c2c1 | 71 | 82 | – | 70 | – | – | – | 53 | – | 84 | – | 74 |
| O=[N+]([O-])c1cc(O)c2cc(-c3ccc(F)cc3)[nH]c2c1 | 58 | 96 | – | 48 | – | – | – | 60 | – | 73 | – | 35 |
| COc1ccccc1-c1cc2c(O)cc([N+](=O)[O-])cc2[nH]1 | 15 | 8 | – | 20 | – | – | – | 26 | – | 36 | – | 20 |
| Nc1cc([N+](=O)[O-])c2cc(-c3ccccc3)oc2c1 | 9 | 3 | – | 7 | – | – | – | 16 | – | 5 | – | 3 |
| COc1cc([N+](=O)[O-])cc2[nH]c(-c3ccccc3)c(C)c12 | 11 | 13 | – | 5 | – | – | – | 2 | – | 7 | – | 7 |
| COc1cc([N+](=O)[O-])cc2c1c(C)c(-c1ccccc1)n2C | 8 | 4 | – | 0 | – | – | – | 12 | – | 8 | – | 12 |
| COc1cc([N+](=O)[O-])cc2c1cc(-c1ccccc1)n2C | 7 | 7 | – | 8 | – | – | – | 21 | – | 23 | – | 7 |
| Cn1c(-c2ccccc2)cc2c(O)cc([N+](=O)[O-])cc21 | 56 | 77 | – | 23 | – | – | – | 46 | – | 51 | – | 77 |
| O=[N+]([O-])c1cc(O)c2cc(-c3ccccc3)n(Cc3ccc(Cl)cc3)c2c1 | 27 | 34 | – | 2 | – | – | – | 12 | – | 18 | – | 11 |
| Cc1c(-c2ccccc2)[nH]c2c([N+](=O)[O-])cc(O)cc12 | 34 | 91 | – | 51 | – | – | – | 41 | – | 54 | – | 83 |
| Cc1c(-c2ccccc2)[nH]c2c(O)cc([N+](=O)[O-])cc12 | 63 | 89 | – | 94 | – | – | – | 48 | – | 71 | – | 95 |
| Cc1c(-c2ccccc2)[nH]c2c([N+](=O)[O-])ccc(O)c12 | 73 | 100 | – | 51 | – | – | – | 70 | – | 84 | – | 83 |
| Cc1c(-c2ccccc2)[nH]c2c(O)ccc([N+](=O)[O-])c12 | 91 | 100 | – | 54 | – | – | – | 65 | – | 88 | – | 87 |
| CC(C)(C)C(=O)C(Oc1ccc(Cl)cc1)n1cncn1 (centres undefined) [TRIADIMEFON] | 60 | 66 | 2.41 (≈ 8.2 µM) | 47 | 3.25 (≈ 11.1 µM) | 20.6 (≈ 70.1 µM) | 20 (≈ 68.1 µM) | 42 | 6.18 (≈ 21 µM) | 79 | 11 (≈ 37.4 µM) | 71 |
